ChEMBL document CHEMBL3244101, “2-, 3-, and 4-(alpha, alpha, beta, beta-tetrafluorophenethyl)benzylamines. A new class of antiarrhythmic agents” (J Med Chem, 1977)
The source made the active and inactive calls. No cut-off for these calls is given here.

What was measured:
Canis familiaris [1] = experiment: Antiarrhythmic activity in anesthetized acute myocardial infarction dog model assessed as normal ECG complexes at 2.5 mg/kg, iv administered 10 mins prior to infarction measured during 1-hr postinfarction period (reference value: 19%); type: functional, Canis lupus familiaris, Heart
Outline: (§1)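 Sclerosing agent (tetrafluorohexachlorobutane) injected into the anterior descending coronary artery to produce a multifocal ventricular arrhythmia. Single iv dose 10 min before infarction. Segmented ECG tracings over the 1 h after infarction were scored as the percentage of complexes of sinus origin (normal). Saline controls were run alongside.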

Canis familiaris [2] = experiment: Antiarrhythmic activity in iv dosed anesthetized acute myocardial infarction dog model assessed as protection against ventricular arrhythmia development administered 10 mins prior to infarction measured during 1-hr postinfarction period; type: functional, Canis lupus familiaris, Heart; outline: as §1
Canis familiaris [3] = experiment: Antiarrhythmic activity in anesthetized acute myocardial infarction dog model assessed as normal ECG complexes at 0.5 mg/kg, iv administered 10 mins prior to infarction measured during 1-hr postinfarction period (reference value: 19%); type: functional, Canis lupus familiaris, Heart; outline: as §1
Canis familiaris [4] = experiment: Antiarrhythmic activity in anesthetized acute myocardial infarction dog model assessed as normal ECG complexes at 0.25 mg/kg, iv administered 10 mins prior to infarction measured during 1-hr postinfarction period (reference value: 19%); type: functional, Canis lupus familiaris, Heart; outline: as §1
Canis familiaris [5] = experiment: Antiarrhythmic activity in anesthetized acute myocardial infarction dog model assessed as normal ECG complexes at 5 mg/kg, iv administered 10 mins prior to infarction measured during 1-hr postinfarction period (reference value: 19%); type: functional, Canis lupus familiaris, Heart; outline: as §1
Canis familiaris [6] = experiment: Effect on cardiac conduction in anesthetized acute myocardial infarction dog model assessed as increase in QT duration at 10 mg/kg, iv administered 10 mins prior to infarction measured after 10 mins (reference value: 2 ms); type: functional, Canis lupus familiaris, Heart
Canis familiaris [7] = experiment: Effect on cardiac conduction in anesthetized acute myocardial infarction dog model assessed as increase in PR interval at 5 mg/kg, iv administered 10 mins prior to infarction measured after 10 mins (reference value: 0 ms); type: functional, Canis lupus familiaris, Heart
Canis familiaris [8] = experiment: Effect on cardiac conduction in anesthetized acute myocardial infarction dog model assessed as increase in PR interval at 10 mg/kg, iv administered 10 mins prior to infarction measured after 10 mins (reference value: 0 ms); type: functional, Canis lupus familiaris, Heart
Canis familiaris [9] = experiment: Reduction in heart rate in anesthetized acute myocardial infarction dog model at 10 mg/kg, iv administered 10 mins prior to infarction (reference value: 6 bpm); type: functional, Canis lupus familiaris
Canis familiaris [10] = experiment: Reduction in heart rate in anesthetized acute myocardial infarction dog model at 2.5 mg/kg, iv administered 10 mins prior to infarction (reference value: 6 bpm); type: functional, Canis lupus familiaris
Canis familiaris [11] = experiment: Effect on cardiac conduction in anesthetized acute myocardial infarction dog model assessed as increase in PR interval at 2.5 mg/kg, iv administered 10 mins prior to infarction measured after 10 mins (reference value: 0 ms); type: functional, Canis lupus familiaris, Heart
Canis familiaris [12] = experiment: Antiarrhythmic activity in anesthetized acute myocardial infarction dog model assessed as normal ECG complexes at 10 mg/kg, iv administered 10 mins prior to infarction measured during 1-hr postinfarction period (reference value: 19%); type: functional, Canis lupus familiaris, Heart; outline: as §1
Canis familiaris [13] = experiment: Reduction in heart rate in anesthetized acute myocardial infarction dog model at 5 mg/kg, iv administered 10 mins prior to infarction (reference value: 6 bpm); type: functional, Canis lupus familiaris
Canis familiaris [14] = experiment: Effect on cardiac conduction in anesthetized acute myocardial infarction dog model assessed as increase in QT duration at 2.5 mg/kg, iv administered 10 mins prior to infarction measured after 10 mins (reference value: 2 ms); type: functional, Canis lupus familiaris, Heart
Canis familiaris [15] = experiment: Effect on cardiac conduction in anesthetized acute myocardial infarction dog model assessed as increase in QT duration at 5 mg/kg, iv administered 10 mins prior to infarction measured after 10 mins (reference value: 2 ms); type: functional, Canis lupus familiaris, Heart
Canis familiaris [16] = experiment: Antiarrhythmic activity in anesthetized acute myocardial infarction dog model assessed as normal ECG complexes at 1.25 mg/kg, iv administered 10 mins prior to infarction measured during 1-hr postinfarction period (reference value: 19%); type: functional, Canis lupus familiaris, Heart; outline: as §1
Canis familiaris [17] = experiment: Effect on cardiac conduction in anesthetized acute myocardial infarction dog model assessed as increase in PR interval at 0.06 mg/kg/min, iv administered as continuous infusion for 60 mins measured after 10 mins (reference value: 0 ms); type: functional, Canis lupus familiaris, Heart
Canis familiaris [18] = experiment: Effect on cardiac conduction in anesthetized acute myocardial infarction dog model assessed as increase in QT duration at 0.06 mg/kg/min, iv administered as continuous infusion for 60 mins measured after 10 mins (reference value: 2 ms); type: functional, Canis lupus familiaris, Heart
Canis familiaris [19] = experiment: Effect on cardiac conduction in anesthetized acute myocardial infarction dog model assessed as increase in QT duration at 0.0125 mg/kg/min, iv administered as continuous infusion for 60 mins measured after 10 mins (reference value: 2 ms); type: functional, Canis lupus familiaris, Heart
Canis familiaris [20] = experiment: Effect on cardiac conduction in anesthetized acute myocardial infarction dog model assessed as increase in PR interval at 0.025 mg/kg/min, iv administered as continuous infusion for 60 mins measured after 10 mins (reference value: 0 ms); type: functional, Canis lupus familiaris, Heart
Canis familiaris [21] = experiment: Effect on cardiac conduction in anesthetized acute myocardial infarction dog model assessed as increase in PR interval at 0.0125 mg/kg/min, iv administered as continuous infusion for 60 mins measured after 10 mins (reference value: 0 ms); type: functional, Canis lupus familiaris, Heart
Canis familiaris [22] = experiment: Effect on cardiac conduction in anesthetized acute myocardial infarction dog model assessed as increase in QT duration at 0.03 mg/kg/min, iv administered as continuous infusion for 60 mins measured after 10 mins (reference value: 2 ms); type: functional, Canis lupus familiaris, Heart
Canis familiaris [23] = experiment: Effect on cardiac conduction in anesthetized acute myocardial infarction dog model assessed as increase in QT duration at 0.025 mg/kg/min, iv administered as continuous infusion for 60 mins measured after 10 mins (reference value: 2 ms); type: functional, Canis lupus familiaris, Heart
Canis familiaris [24] = experiment: Effect on cardiac conduction in anesthetized acute myocardial infarction dog model assessed as increase in PR interval at 0.03 mg/kg/min, iv administered as continuous infusion for 60 mins measured after 10 mins (reference value: 0 ms); type: functional, Canis lupus familiaris, Heart
Canis familiaris [25] = experiment: Antiarrhythmic activity in anesthetized acute myocardial infarction dog model assessed as normal ECG complexes at 10 mg/kg, po administered 120 mins prior to infarction measured post-infarction; type: functional, Canis lupus familiaris, Heart
Outline: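 Oral dosing 120 min before infarction in the same intracoronary tetrafluorohexachlorobutane arrhythmia model. Protection was read from ECG complexes after infarction, as the percentage that were normal.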

Canis familiaris [26] = experiment: Antiarrhythmic activity in anesthetized acute myocardial infarction dog model assessed as normal ECG complexes at 0.06 mg/kg, iv administered 10 mins prior to infarction measured during 1-hr postinfarction period (reference value: 19%); type: functional, Canis lupus familiaris, Heart; outline: as §1
Canis familiaris [27] = experiment: Antiarrhythmic activity in anesthetized acute myocardial infarction dog model assessed as normal ECG complexes at 0.07 mg/kg, iv administered 10 mins prior to infarction measured during 1-hr postinfarction period (reference value: 19%); type: functional, Canis lupus familiaris, Heart; outline: as §1
[28] = Canis lupus familiaris, Heart, iv, read-out: ED75

Row | SMILES | Activity (Canis familiaris [1]) [%] | ED75 (Canis familiaris [2]; [28]) [mg/kg] | Activity (Canis familiaris [3]) [%] | Activity (Canis familiaris [4]) [%] | Activity (Canis familiaris [16]) [%] | further results
1 | CNCc1ccccc1C(F)(F)C(F)(F)c1ccccc1.Cl | 93 | 0.84 | 73 | 38 |  | 
2 | CNC(C)c1ccccc1C(F)(F)C(F)(F)c1ccccc1.O=C(O)C(O)C(O)C(=O)O (single isomer, unassigned; (-)) |  |  |  | 44 |  | ED75 (Canis familiaris [2]): 0.48 mg/kg; Activity (Canis familiaris [3]; 0.5 mg/kg): 84%
3 | C=C[C@H]1CN2CC[C@H]1C[C@@H]2[C@@H](O)c1ccnc2ccc(OC)cc12 [QUINIDINE] | 25 | 9.4 |  |  |  | Activity (Canis familiaris [5]): 46%; Time (Canis familiaris [6]): 78 ms; Time (Canis familiaris [7]): 8 ms; Time (Canis familiaris [8]): 15 ms; Activity (Canis familiaris [9]): 31 bpm; Activity (Canis familiaris [10]): 21 bpm; Time (Canis familiaris [11]): 0 ms; Activity (Canis familiaris [12]): 89%; Activity (Canis familiaris [13]): 24 bpm; Time (Canis familiaris [14]): 33 ms; Time (Canis familiaris [15]): 36 ms
4 | CC(N)c1ccccc1C(F)(F)C(F)(F)c1ccccc1.O=C(O)/C=C\C(=O)O (configuration not stated) | 87 | 1.3 | 43 |  | 82 | 
5 | Br.CNCc1cccc(C(F)(F)C(F)(F)c2ccccc2)c1CNC | 92 | 1.3 | 61 | 30 | 65 | 
6 | CCN(CC)CC(=O)Nc1c(C)cccc1C [LIDOCAINE] |  |  |  |  |  | Time (Canis familiaris [17]): 0 ms; Time (Canis familiaris [18]): 0 ms; Time (Canis familiaris [19]): 0 ms; Time (Canis familiaris [20]): 2 ms; Time (Canis familiaris [21]): 0 ms; Time (Canis familiaris [22]): 0 ms; Time (Canis familiaris [23]): 0 ms; Time (Canis familiaris [24]): 0 ms
7 | Cl.Nc1ccccc1C(F)(F)C(F)(F)c1ccccc1 | 10 |  |  |  |  | ED75 (Canis familiaris [2]; Canis lupus familiaris, Heart): inactive; Activity (Canis familiaris [12]): 26%
8 | NCc1cc(F)ccc1C(F)(F)C(F)(F)c1ccccc1 |  | 0.5 | 48 |  |  | 
9 | CC(O)C(=O)O.NCc1ccccc1C(F)(F)C(F)(F)c1ccccc1CN | 71 | 2.5 | 38 |  | 59 | 
10 | CNC(C)(C)c1ccc(C(F)(F)C(F)(F)c2ccc(C)cc2)cc1.Cl | 67 |  |  |  |  | 
11 | Cl.NCc1ccc(C(F)(F)C(F)(F)c2ccccc2)cc1 | 37 |  |  |  |  | 
12 | Cl.NCc1ccccc1C(F)(F)C(F)(F)C(F)(F)c1ccccc1 | 83 | 1.8 |  | 24 | 68 | 
13 | Cc1c(CN)cccc1C(F)(F)C(F)(F)c1ccccc1.Cl | 49 |  |  |  |  | 
14 | CC(C)(N)c1ccc(C(F)(F)C(F)(F)c2ccccc2)cc1.Cl | 98 | 0.6 | 75 | 50 | 89 | Activity (Canis familiaris [25]): >=80%; Activity (Canis familiaris [26]): 35%
15 | Cl.NCc1ccccc1C(F)(F)C(F)(F)c1ccccc1 | 98 | 0.2 | 86 | 81 | 91 | Activity (Canis familiaris [25]): >=80%; Activity (Canis familiaris [27]): 58%
